Experimental data from ChEMBL document CHEMBL1156727, “Synthesis and evaluation of curcumin analogues as potential thioredoxin reductase inhibitors” (Bioorg Med Chem, 2008).
Active and inactive are the calls of the source. The calls are words filed in the database; no cut-off is given here.

Key:
[1] = Inhibition of TrxR preincuabatd for 4 mins
[2] = tested on: A549; assay: Cytotoxicity against TrxR overexpressing human A549 cells after 48 hrs by MTT assay; type: functional
Summary of the method: (§1)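 Cells grown in RPMI 1640 with 10% fetal calf serum, penicillin/streptomycin and 2 mM L-glutamine at 37 °C under 5% CO2. Seeded 1×10⁴/well and left overnight, then exposed 48 h to 0–100 µM. MTT was added for 4 h at 37 °C and formazan dissolved in DMSO, read at 570 nm. Run in quadruplicate; GC50 is the concentration giving 50% of control viability.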

[3] = tested on: MCF7; assay: Cytotoxicity against TrxR overexpressing human doxorubicin-resistant MCF7 cells after 48 hrs by MTT assay; type: functional
Summary of the method: as §1

[4] = tested on: HepG2; assay: Cytotoxicity against TrxR overexpressing human HepG2 cells after 48 hrs by MTT assay; type: functional
Summary of the method: as §1

[5] = tested on: A549; assay: Cytotoxicity against TrxR overexpressing human cis-diammine-dichloroplatinum (II)-resistant A549 cells after 48 hrs by MTT assay; type: functional
Summary of the method: as §1

[6] = Inhibition of TrxR preincuabatd for 2 hrs
[7] = biological target: T1, Thioredoxin reductase (Homo sapiens) (UniProt Q16881+Q9NNW7+Q86VQ6); assay: Inhibition of TrxR in human HeLa cells at 50 uM after 12 hrs by insulin reduction assay; type: cell-based
Summary of the method: (§2)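 Cells (1.5×10⁶) in RPMI 1640 were exposed 12 h; controls got <1% DMSO. Cells were trypsinized and lysed in Tris pH 7.4/Triton/deoxycholate/SDS buffer with protease inhibitors, then spun at 16,000g. Lysate was incubated 30 min at 37 °C with 2.5 mg/ml bovine insulin, NADPH and Trx in HEPES/EDTA pH 7.4. The reaction was stopped with guanidine-HCl/DTNB and read at A412. A no-Trx mixture served as background; activity is % of control, n≥3.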

[8] = biological target: T1, Thioredoxin reductase (Homo sapiens); assay: Inhibition of TrxR in human MCF7 cells at 50 uM after 12 hrs by insulin reduction assay; type: cell-based
Summary of the method: as §2

[9] = Inhibition of TrxR preincuabatd for 2 hrs followed by ultrafiltration

| Compound | IC50 [1] [µM] | GC50 [2] [µM] | also measured |
| --- | --- | --- | --- |
| COc1ccc(/C=C/C(=O)/C=C(O)/C=C/c2ccc(OC)c(OC)c2)cc1OC [DIMETHYLCURCUMIN] | > 100 | – | – |
| COc1cc(/C=C/C(O)=C/C(=O)/C=C/c2ccc(O)cc2)ccc1O [DEMETHOXYCURCUMIN] | 20 | – | – |
| O=C(/C=C(O)/C=C/c1ccco1)/C=C/c1ccco1 | 1.6 | 66.4 | GC50 [3]: 33.6 µM |
| CN(C)c1ccc(/C=C/C(=O)/C=C(O)/C=C/c2ccc(CO)o2)cc1 | 62.2 | – | GC50 [4]: >100 µM |
| O=C(/C=C(O)/C=C/c1cccs1)/C=C/c1ccc(O)cc1 | 20 | – | – |
| COc1ccc(/C=C/C(=O)/C=C(O)/C=C/c2ccc(CO)o2)cc1 | 0.8 | – | GC50 [5]: 12.1 µM; GC50 [3]: 10 µM; GC50 [4]: >100 µM |
| COc1cc(/C=C2\CCC/C(=C\c3ccc(O)cc3)C2=O)ccc1O | 5.1 | >100 | – |
| COc1cc(/C=C2\CCC/C(=C\c3ccc(O)cc3)C2=O)cc(OC)c1OC | 24.9 | – | – |
| COc1cc(/C=C/C(=O)/C=C(O)/C=C/c2ccc(C)o2)ccc1O | 0.5 | >100 | GC50 [5]: 39.4 µM |
| COc1cc(/C=C/C(=O)/C=C(O)/C=C/c2ccc(CO)o2)cc(OC)c1OC | 2 | >100 | GC50 [4]: >100 µM |
| COc1cc(/C=C/C(=O)CC(=O)/C=C/c2ccc(O)c(OC)c2)ccc1O [CURCUMIN] | 38.3 | 18.2 | IC50 [6]: 4.2 µM; GC50 [5]: 73 µM |
| O=C(/C=C(O)/C=C/c1ccc(O)cc1)/C=C/c1ccccc1 | 23.3 | 41.3 | – |
| O=C(/C=C(O)/C=C/c1ccccc1)/C=C/c1ccccc1 | > 100 | – | – |
| O=C(/C=C(O)/C=C/c1ccc(O)cc1)/C=C/c1ccccc1Br | 50 | – | – |
| COc1cc(/C=C/C(O)=C/C(=O)/C=C/c2ccc(CO)o2)ccc1O | 1 | >100 | GC50 [5]: 35.8 µM; GC50 [3]: 10.6 µM; GC50 [4]: >100 µM |
| COc1ccc(/C=C/C(=O)/C=C(O)/C=C/c2ccc(OC)cc2)cc1 | > 100 | – | GC50 [5]: >100 µM; GC50 [3]: >100 µM |
| O=C(/C=C(O)/C=C/c1ccc(CO)o1)/C=C/c1ccccc1 | 1.3 | – | GC50 [4]: >100 µM |
| COc1cc(/C=C/C(=O)/C=C(O)/C=C/c2ccc(O)cc2)cc(OC)c1OC | 13.8 | 60.1 | – |
| COc1cc(/C=C/C(O)=C/C(=O)/C=C/c2ccccc2)ccc1O | 57 | – | – |
| O=C(/C=C/c1ccc(O)cc1)CC(=O)/C=C/c1ccc(O)cc1 [BISDEMETHOXYCURCUMIN] | > 100 | – | – |
| Cc1ccc(/C=C/C(=O)/C=C(O)/C=C/c2ccc(C)o2)o1 | 0.3 | 52.9 | Activity [7]: Active; Activity [8]: Active; GC50 [5]: 59.6 µM; GC50 [3]: 48.5 µM; GC50 [4]: >100 µM; Activity [9]: Active |
